Laboratory results as given in the RNAGym collection of RNA variant scans (doi:10.1126/science.aae0568).
Fewer inactive variants are shown than the library holds.

B1: tRNA (parent)
chain: GUUCCGUUGGCGUAAUGGUAACGCGUCUCCCUCCUAAGGAGAAGACUGCGGGUUCGAGUCCCGUACGGAACG

Variants of: B1
Test: yeast fitness relative to wild type (ratio to wild type); higher = fitter; tRNA-Arg(CCU), competitive growth, 37 C, YPD
Method in brief: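 Changes in genotype frequencies gave Darwinian fitness relative to wild type. Frequencies were read by 100-nucleotide paired-end sequencing of gene amplicons before and after pooled Saccharomyces cerevisiae strains, carrying tRNA-Arg(CCU) gene variants at the native locus, were competed in YPD at 37°C for 24 hours in six replicates. A genotype was kept only with ≥ 100 starting reads, and estimates < 0.5 were set to 0.5.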

Row | Variant | yeast fitness
1 | A20G C24G G44C | 0.784
2 | A20C G48C | 0.889
3 | A20C C31U U53A | ≤ 0.5
4 | A20C U32A A37U | ≤ 0.5
5 | A20C C29U A37G | 0.753
6 | A20C G38C A70C | ≤ 0.5
7 | A20G A36G A65G | 0.846
8 | A20G A21U C31U A45C C49U A65C | ≤ 0.5
9 | A20C C24G G39C G68C | ≤ 0.5
10 | A20G A36G A45U | 0.683
11 | A20C C62U A70G | 0.733
12 | A20C C22G C33A U59C | ≤ 0.5
13 | A20C G38C | 0.639
14 | A20C G38A | 0.707
15 | A20C C24A C60G | ≤ 0.5
16 | A20C C34A | 0.674
17 | A20C G25A G44C G68A | 0.523
18 | A20C G38C G63A A70C | ≤ 0.5
19 | A20C C30U C66U | ≤ 0.5
20 | A20G C22U | 0.751
21 | A20C C27U C34G | 0.581
22 | A20C C33A G41C C49G A70U | 0.575
23 | A20C G25C C31U A43G G51A G67A | 0.583
24 | A20G A36C | 0.596

Row | Variant | yeast fitness
25 | A20C C24U A43C | ≤ 0.5
26 | A20G C22A G23C | ≤ 0.5
27 | A20C C29U C49G G58A | ≤ 0.5
28 | A20C C29U C34A C46A G50A A57U C66U | ≤ 0.5
29 | A20C G23U C60A | 0.676
30 | A20G C24U C33U A43C | ≤ 0.5
31 | A20C A65G | 0.936
32 | A20C A65U | 0.722
33 | A20G A40U U64A | ≤ 0.5
34 | A20C C27U | 1.02
35 | A20G A21G G38C G50C | ≤ 0.5
36 | A20C G25C U35A A45U | ≤ 0.5
37 | A20G A40U G58C | 0.77
38 | A20C U26C | 0.883
39 | A20G A37U G48C | 0.603
40 | A20C C33U G38C | ≤ 0.5
41 | A20C C29G A57U | ≤ 0.5
42 | A20C U47G C60G | ≤ 0.5
43 | A20C C30A A45U C60U | ≤ 0.5
44 | A20G C22G A45C C46G A57U | 0.553
45 | A20G A42C C66U | 0.625
46 | A20C G25C G38C G56C G63C U64C | 0.524
47 | A20C C27G A57C | ≤ 0.5
48 | A20G A43U C61G | ≤ 0.5

Row | Variant | yeast fitness
49 | A20C C34U C60A C66U | 0.605
50 | A20C C29U C31G C61G | ≤ 0.5
51 | A20C C24U U47A G67C | ≤ 0.5
52 | A20C U53G | 0.623
53 | A20G A36C G56C C61U | ≤ 0.5
54 | A20C C49G C62U | ≤ 0.5
55 | A20C C61U A69C A70C | ≤ 0.5
56 | A20C C55G A65G | 0.53
57 | A20C C33A G48A C66U A70G | ≤ 0.5
58 | A20C C55U A70C | 0.612
59 | A20C A45U | 0.8
60 | A20C A45G | 0.853
61 | A20C C29U C34A C46A G50A A57U G58A C66U | ≤ 0.5
62 | A20C G39A | 0.84
63 | A20C C22G C34G G44A A65U | 0.569
64 | A20C C31A G39C C49U | ≤ 0.5
65 | A20C C30A A70G | 0.588
66 | A20G A42G U59C | 0.634
67 | A20G A36U A42G G58A | ≤ 0.5
68 | A20G C22G C27G C30U C31G G51C U54C A65G | ≤ 0.5
69 | A20C C34G A43C C62U G68C | ≤ 0.5
70 | A20G C24A C29G A37U G39A | ≤ 0.5
71 | A20C G25C | 0.783
72 | A20C G25A | 1.06

Row | Variant | yeast fitness
73 | A20C C27A C30A C31U G52A | ≤ 0.5
74 | A20G A21C A43U G50A G52U A69C | ≤ 0.5
75 | A20C C31U A40G G52C C62A A65G | ≤ 0.5
76 | A20C G56C | 0.625
77 | A20C C49A U54A G58A C60A | 0.593
78 | A20C U26G A36C G38U | ≤ 0.5
79 | A20C C24G A69U | ≤ 0.5
80 | A20G A36U G63C U64C | 0.666
81 | A20G A43U C46U A57U | ≤ 0.5
82 | A20C U35G C46U G67U | ≤ 0.5
83 | A20C U26A C34G C46G | 0.595
84 | A20C U53G C66U | 0.696
85 | A20C C31U G68C | 0.609
86 | A20C G25A C31G C33U C34U G41C A57G | ≤ 0.5
87 | A20G A21C C30A G41C C66U | 0.526
88 | A20C C22G C29A C30G | 0.616
89 | A20C C22U C33U C66A | ≤ 0.5
90 | A20G C22G C49G | 0.568
91 | A20C C24A A36C G48C | ≤ 0.5
92 | A20C U35G C46U | ≤ 0.5
93 | A20C U28C A36C | ≤ 0.5
94 | A20G A37G | 0.718
95 | A20C U28G C46A | 0.531
96 | A20C C27G C49A | ≤ 0.5

Row | Variant | yeast fitness
97 | A20C G25A G44A | 0.85
98 | A20G C22U C31G | 0.626
99 | A20G C22G C27G C30U C31G G51C G67A A69U | ≤ 0.5
100 | A20C A43C A57C | ≤ 0.5
101 | A20C G52C U54A | ≤ 0.5
102 | A20C C22U | 0.729
103 | A20G A21C G39C C62G | ≤ 0.5
104 | A20C G48C C66U | 0.73
105 | A20C C29G U35C | ≤ 0.5
106 | A20C C61G C62A | ≤ 0.5
107 | A20C C34U G52A C62U | ≤ 0.5
108 | A20G C24A | 0.56
109 | A20G C24G | 0.575
110 | A20C C24U C66U | ≤ 0.5
111 | A20C C34G G68C | ≤ 0.5
112 | A20C G38A G51C U64G | ≤ 0.5
113 | A20C A65C C66U | 0.619
114 | A20G C22G U47C U53G | ≤ 0.5
115 | A20G A40C A69G | 0.625
116 | A20G C22A C24U | 0.589
117 | A20C G51C | 0.541
118 | A20C G51A | 0.815
119 | A20G A45G C49U | 0.687
120 | A20G A40U A45C A65U | ≤ 0.5

Row | Variant | yeast fitness
121 | A20G C22G C27G C30U C31G G51C A65G | 0.563
122 | A20C C24A C29U G63C | ≤ 0.5
123 | A20G A43C C61U A70C | ≤ 0.5
124 | A20C C24U C55U | ≤ 0.5
125 | A20C C24U C55G | 0.643
126 | A20C C27U U59G | 0.582
127 | A20C C22U C29G G41C C49G U53A | ≤ 0.5
128 | A20C U59A | 0.697
129 | A20C G25A U28C G44A | 0.553
130 | A20C C24U A42C C55G | ≤ 0.5
131 | A20C C33G U59C | 0.685
132 | A20C C46A C61U C66U | ≤ 0.5
133 | A20C U26G A36C G38U A65U | ≤ 0.5
134 | A20C C34G A42G | 0.922
135 | A20C U32A | 0.719
136 | A20C U32C | 0.985
137 | A20G C24U A65C | 0.653
138 | A20C C55A | 0.699
139 | A20G A37G U59A A70C | ≤ 0.5
140 | A20C C31U A40G G52C G67C | ≤ 0.5
141 | A20G A37C A40G | ≤ 0.5
142 | A20C A43U | 0.829
143 | A20C A43G | 1.01
144 | A20C C24A | 0.751

Row | Variant | yeast fitness
145 | A20C C24U | 0.798
146 | A20C G50A C62U | 1.13
147 | A20C C24G C27U C31G A65C | ≤ 0.5
148 | A20C C29G C31U A57U | ≤ 0.5
149 | A20C G67C A70U | 0.761
150 | A20C U28C A65G | 0.661
151 | A20C C22G C33A A42C C61U | ≤ 0.5
152 | A20C U28G U47C G68C | ≤ 0.5
153 | A20G A65U | 0.901
154 | A20G A65C | 1.06
155 | A20C U47C | 0.925
156 | A20C C34A G50C C61U | ≤ 0.5
157 | A20C C22U A65G | 0.596
158 | A20C G38A C55A C66U | ≤ 0.5
159 | A20C C29G A57U A70C | ≤ 0.5
160 | A20C G23C C27A U64A | ≤ 0.5
161 | A20C C31G G58C | 0.92
162 | A20C C33A A40C | 0.7
163 | A20C G68C | 0.689
164 | A20C G68U | 0.909
165 | A20C A45C G63C G67A | ≤ 0.5
166 | A20G A37G G44A | 0.658
167 | A20G A40G C66U | 0.647
